Our source for the IC50 and logD values is ChEMBL document CHEMBL3352144, “Cytotoxic Spliceostatins from Burkholderia sp. and Their Semisynthetic Analogues” (J Nat Prod, 2014).

Structures are written as SMILES.

By IC50 is commonly meant the point on the concentration scale where inhibition reaches its midpoint. Read a high IC50 as a need for much substance. Usually logD stands for lipophilicity at a set pH, counting ionised and neutral species. A higher logD goes with a more lipophilic compound.

Data set [1] concerns NCI-N87. The data set can be described thus: Cytotoxicity against human NCI-N87 cells after 4 days by MTS/cell proliferation assay. It counts as functional, cell-based. Conditions: NCI-N87, 96 h. Summed up:
(§1)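 Cells seeded in 96-well plates and dosed next day with 10 concentrations in 3-fold serial dilution, in duplicate. Incubated 4 days at 37 °C/5% CO2. Viability read by MTS or CellTiter-Glo luminescence. IC50 from four-parameter logistic fit.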

Data set [2] has as its system BT-474. Description: Cytotoxicity against human BT474 cells after 4 days by MTS/cell proliferation assay. It counts as functional, cell-based. To be noted: BT-474, 96 h. A digest of the protocol:
as §1

In data set [3] the test system is MDA-MB-468. Description: Cytotoxicity against human MDA-MB-468 cells after 4 days by MTS/cell proliferation assay. To be noted: MDA-MB-468, 96 h. It counts as functional, cell-based. A digest of the protocol:
as §1

Data set [4] is described as follows: 1-Octanol-buffer partition coefficient, log D of the compound at pH 7.4 by shake flask method. In kind it is physicochemical. A digest of the protocol:
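Shake-flask partition: 10 mM DMSO stock added to 1-octanol/pH 7.4 phosphate buffer (1:1, mutually presaturated), mixed 15 min at room temperature, centrifuged 1006g 10 min to split phases. Each phase was sampled, diluted and quantified by LC-MS/MS. Run in duplicate, typical CV ~20%.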

The subject of data set [5] is NCI-H1975. Description: Cytotoxicity against human NCI-H1975 cells after 4 days by MTS/cell proliferation assay. To be noted: NCI-H1975, 96 h. It counts as functional, cell-based. Summed up:
as §1

The nature of data set [6]: Cytotoxicity against human MDA-MB-DYT2 cells after 4 days by MTS/cell proliferation assay. In kind it is functional, cell-based. To be noted: 96 h. A digest of the protocol: as §1

As to `CC(=O)O[C@@H](C)/C=C\C(=O)N[C@@H]1C[C@H](C)[C@H](C/C=C(C)/C=C/[C@@H]2C[C@](O)(CCl)C[C@@H](CC(=O)O)O2)O[C@@H]1C`, the IC50 came out at 0.641 nM in data set [1], 1.85 nM in data set [2] and 1.35 nM in data set [3].

Regarding `CC(=O)O[C@@H](C)/C=C\C(=O)N[C@@H]1C[C@H](C)[C@H](C/C=C(C)/C=C/[C@@H]2C[C@]3(CO3)C[C@@H](CC(=O)O)O2)O[C@@H]1C`, the logD in data set [4] is 0.077. The IC50 in data set [5] was 3.6 nM; in data set [1], 2 nM; in data set [2], 4.8 nM; in data set [6] it was 9.1 nM; in data set [3] it was 3.4 nM.

Compound `C=C1C[C@@H](CC(=O)O)O[C@H](/C=C/C(C)=C/C[C@@H]2O[C@H](C)[C@H](NC(=O)/C=C\[C@H](C)OC(C)=O)C[C@@H]2C)C1` showed an IC50 in data set [5] of 30 nM.

Consider `C=C1C[C@@H](CC(=O)O)O[C@H](/C=C/C(C)=C/C[C@@H]2O[C@H](C)[C@H](NC(=O)/C=C\[C@H](C)OC(C)=O)C[C@@H]2C)[C@H]1O`, for which, in data set [5], 950 nM corresponded to half-maximal inhibition (IC50).

Turning to `CC(=O)O[C@@H](C)/C=C\C(=O)N[C@@H]1C[C@H](C)[C@H](C/C=C(C)/C=C/[C@@H]2CC(C)=CC(=O)O2)O[C@@H]1C`, the IC50 was found to be 3.67 nM in data set [1], 3.72 nM in data set [2], 4.16 nM in data set [6] and 1.56 nM in data set [3].

For the compound `CC(=O)O[C@@H](C)/C=C\C(=O)N[C@@H]1C[C@H](C)[C@H](C/C=C(C)/C=C/C(=O)O)O[C@@H]1C`, the IC50 in data set [1], in data set [2] and in data set [6] was more than 100 nM throughout.

On to `CC(=O)O[C@@H](C)/C=C\C(=O)N[C@@H]1C[C@H](C)[C@H](C/C=C(C)/C=C/[C@@H]2C[C@](O)(CCl)C[C@@H](CC(=O)OC[C@@]3(O)[C@H](O)[C@@H](/C=C/C(C)=C/C[C@@H]4O[C@H](C)[C@H](NC(=O)/C=C\[C@H](C)OC(C)=O)C[C@@H]4C)O[C@](C)(O)[C@@H]3O)O2)O[C@@H]1C`, for which the IC50 in data set [1] is 1.86 nM; in data set [2], 3.82 nM; in data set [6], 3.07 nM.

On to `CC(=O)O[C@@H](C)/C=C\C(=O)N[C@@H]1C[C@H](C)[C@H](C/C=C(C)/C=C/[C@H]2O[C@@H]3CC(=O)O[C@@](CCl)(C3)[C@@H]2O)O[C@@H]1C`, for which the IC50 in data set [1], in data set [6] and in data set [3] was more than 100 nM each time.

Compound `COC(=O)C[C@@H]1C[C@@]2(CO2)[C@H](O)[C@@H](/C=C/C(C)=C/C[C@@H]2O[C@H](C)[C@H](NC(=O)/C=C\[C@H](C)OC(C)=O)C[C@@H]2C)O1` came in with a logD in data set [4] of 2.23. The results for the IC50 in data set [1], in data set [2] and in data set [6] were 0.78 nM, 0.88 nM and 1.25 nM, respectively.

On to `CCCNC(=O)C[C@@H]1C[C@@]2(CO2)C[C@@H](/C=C/C(C)=C/C[C@@H]2O[C@H](C)[C@H](NC(=O)/C=C\[C@H](C)OC(C)=O)C[C@@H]2C)O1`, for which, in data set [4], the logD worked out at 3.72. The IC50 was found to be 2.4 nM in data set [5], 6 nM in data set [1], 2.5 nM in data set [2] and 1.7 nM in data set [3].

`CCCNC(=O)C[C@@H]1C[C@@]2(CO2)[C@H](O)[C@@H](/C=C/C(C)=C/C[C@@H]2O[C@H](C)[C@H](NC(=O)/C=C\[C@H](C)OC(C)=O)C[C@@H]2C)O1` gave a logD in data set [4] of 2.21. In addition, the IC50 in data set [5] came out at 0.28 nM; in data set [1], 0.64 nM; in data set [2] it was 0.19 nM; in data set [6] it was 0.29 nM; in data set [3], 0.11 nM.

As to `CC(=O)O[C@H]1C(=O)[C@@]2(C)[C@H]([C@H](OC(=O)c3ccccc3)[C@]3(O)C[C@H](OC(=O)[C@H](O)[C@@H](NC(=O)c4ccccc4)c4ccccc4)C(C)=C1C3(C)C)[C@]1(OC(C)=O)CO[C@@H]1C[C@@H]2O` [PACLITAXEL], the IC50 in data set [5] turned out to be 7.94 nM; in data set [1], 7.53 nM; in data set [2] it was 8.36 nM; in data set [6], 6.08 nM; in data set [3] it was 7.17 nM.

For `CC(=O)O[C@@H](C)/C=C\C(=O)N[C@@H]1C[C@H](C)[C@H](C/C=C(C)/C=C/[C@H]2O[C@H](CC(=O)O)C[C@@]3(CO3)[C@@H]2O)O[C@@H]1C` [THAILANSTATIN A], in data set [4], the logD is -0.658. For the same compound, the IC50 worked out at 320 nM in data set [5]; 59 nM in data set [1]; 145 nM in data set [2]; 161 nM in data set [6]; 142 nM in data set [3].

In the case of `CC(=O)O[C@@H](C)/C=C\C(=O)N[C@@H]1C[C@H](C)[C@H](C/C=C(C)/C=C/[C@H]2O[C@H](CC(=O)O)C[C@@](O)(CCl)[C@@H]2O)O[C@@H]1C` [THAILANSTATIN B], the IC50 in data set [1], in data set [2] and in data set [3] was more than 100 nM each time.
